Laboratory results from ChEMBL document CHEMBL4219235, “Novel fatty acid chain modified GLP-1 derivatives with prolonged in vivo glucose-lowering ability and balanced glucoregulatory activity” (Bioorg Med Chem, 2018).

Columns and labels:
Albumin = Albumin (Homo sapiens, UniProt P02768); experiment: Binding affinity to human serum albumin after 3 hrs by LC-MS/MS analysis; design: concentration or dose not given beside the values
Summary of the method: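 HSA was coupled to NHS-activated Sepharose (6–7 mg HSA/mL wet resin); an inactivated albumin-free resin served as control. Peptide (100 µg/mL in PBS) was incubated with each resin for 3 h at 25 °C. After centrifugation, unbound peptide in the supernatant was quantified by LC-MS/MS.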

[1] = biological target: Glucagon-like peptide 1 receptor (Homo sapiens, UniProt P43220); experiment: Agonist activity at recombinant human GLP1 receptor expressed in HEK293 cells assessed as cAMP accumulation by TR-FRET assay; type: functional, cell-based
Glucagon-like peptide 1 receptor, sequence (P43220 whole entry): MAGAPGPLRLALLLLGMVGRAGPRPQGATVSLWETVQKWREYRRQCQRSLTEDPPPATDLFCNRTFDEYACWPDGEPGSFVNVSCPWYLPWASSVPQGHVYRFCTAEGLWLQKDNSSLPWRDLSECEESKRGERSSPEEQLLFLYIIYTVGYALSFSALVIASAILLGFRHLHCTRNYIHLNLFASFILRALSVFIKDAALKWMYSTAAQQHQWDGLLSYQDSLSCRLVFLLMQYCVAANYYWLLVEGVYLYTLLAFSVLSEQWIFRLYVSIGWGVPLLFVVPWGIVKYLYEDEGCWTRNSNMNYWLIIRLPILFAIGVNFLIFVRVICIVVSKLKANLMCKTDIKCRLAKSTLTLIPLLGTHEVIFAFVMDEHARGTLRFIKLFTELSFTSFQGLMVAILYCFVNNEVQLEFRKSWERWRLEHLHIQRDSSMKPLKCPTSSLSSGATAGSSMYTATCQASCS

Albumin, sequence (P02768 whole entry): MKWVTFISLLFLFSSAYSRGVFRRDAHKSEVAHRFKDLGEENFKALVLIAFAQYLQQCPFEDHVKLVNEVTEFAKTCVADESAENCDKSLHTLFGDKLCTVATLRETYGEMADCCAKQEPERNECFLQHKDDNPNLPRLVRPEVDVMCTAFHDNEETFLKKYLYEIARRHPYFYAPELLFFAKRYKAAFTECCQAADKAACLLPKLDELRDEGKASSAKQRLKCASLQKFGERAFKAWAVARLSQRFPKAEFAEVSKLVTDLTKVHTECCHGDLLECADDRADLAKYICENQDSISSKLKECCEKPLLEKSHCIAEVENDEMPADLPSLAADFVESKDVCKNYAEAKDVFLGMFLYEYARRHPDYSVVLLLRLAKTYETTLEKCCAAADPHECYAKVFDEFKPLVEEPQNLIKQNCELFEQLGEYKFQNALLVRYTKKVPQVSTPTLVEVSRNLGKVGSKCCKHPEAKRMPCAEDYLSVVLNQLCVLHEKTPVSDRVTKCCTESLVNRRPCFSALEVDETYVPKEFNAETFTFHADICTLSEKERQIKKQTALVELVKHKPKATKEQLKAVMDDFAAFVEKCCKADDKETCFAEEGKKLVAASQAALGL

Structure (SMILES)	Activity (Albumin)	EC50 [1]
CC[C@H](C)[C@H](NC(=O)[C@H](Cc1ccccc1)NC(=O)[C@H](CCC(=O)O)NC(=O)[C@H](CCCCN)NC(=O)[C@H](C)NC(=O)[C@H](C)NC(=O)[C@H](CCC(N)=O)NC(=O)CNC(=O)[C@H](CCC(=O)O)NC(=O)[C@H](CC(C)C)NC(=O)[C@H](Cc1ccc(O)cc1)NC(=O)[C@H](CO)NC(=O)[C@H](CSC1CC(=O)N(CCC(=O)O)C1=O)NC(=O)[C@@H](NC(=O)[C@H](CC(=O)O)NC(=O)[C@H](CO)NC(=O)[C@@H](NC(=O)[C@H](Cc1ccccc1)NC(=O)[C@@H](NC(=O)CNC(=O)[C@H](CCC(=O)O)NC(=O)CNC(=O)[C@@H](N)Cc1cnc[nH]1)[C@@H](C)O)[C@@H](C)O)C(C)C)C(=O)N[C@@H](C)C(=O)N[C@@H](Cc1c[nH]c2ccccc12)C(=O)N[C@@H](CC(C)C)C(=O)N[C@H](C(=O)N[C@@H](CCCCN)C(=O)NCC(=O)N[C@@H](CCCNC(=N)N)C(N)=O)C(C)C (stereo partly drawn)	28.5%	0.0056 nM
CC[C@H](C)[C@H](NC(=O)[C@H](Cc1ccccc1)NC(=O)[C@H](CCC(=O)O)NC(=O)[C@H](CCCCN)NC(=O)[C@H](C)NC(=O)[C@H](C)NC(=O)[C@H](CCC(N)=O)NC(=O)CNC(=O)[C@H](CCC(=O)O)NC(=O)[C@H](CC(C)C)NC(=O)[C@H](Cc1ccc(O)cc1)NC(=O)[C@H](CO)NC(=O)[C@H](CSC1CC(=O)N(CCCCCC(=O)O)C1=O)NC(=O)[C@@H](NC(=O)[C@H](CC(=O)O)NC(=O)[C@H](CO)NC(=O)[C@@H](NC(=O)[C@H](Cc1ccccc1)NC(=O)[C@@H](NC(=O)CNC(=O)[C@H](CCC(=O)O)NC(=O)CNC(=O)[C@@H](N)Cc1cnc[nH]1)[C@@H](C)O)[C@@H](C)O)C(C)C)C(=O)N[C@@H](C)C(=O)N[C@@H](Cc1c[nH]c2ccccc12)C(=O)N[C@@H](CC(C)C)C(=O)N[C@H](C(=O)N[C@@H](CCCCN)C(=O)NCC(=O)N[C@@H](CCCNC(=N)N)C(N)=O)C(C)C (stereo partly drawn)	37.4%	0.0143 nM
CC[C@H](C)[C@H](NC(=O)[C@H](Cc1ccccc1)NC(=O)[C@H](CCC(=O)O)NC(=O)[C@H](CCCCN)NC(=O)[C@H](C)NC(=O)[C@H](C)NC(=O)[C@H](CCC(N)=O)NC(=O)CNC(=O)[C@H](CCC(=O)O)NC(=O)[C@H](CC(C)C)NC(=O)[C@H](Cc1ccc(O)cc1)NC(=O)[C@H](CO)NC(=O)[C@H](CSC1CC(=O)N(CCCCCCCCCCCC(=O)O)C1=O)NC(=O)[C@@H](NC(=O)[C@H](CC(=O)O)NC(=O)[C@H](CO)NC(=O)[C@@H](NC(=O)[C@H](Cc1ccccc1)NC(=O)[C@@H](NC(=O)CNC(=O)[C@H](CCC(=O)O)NC(=O)CNC(=O)[C@@H](N)Cc1cnc[nH]1)[C@@H](C)O)[C@@H](C)O)C(C)C)C(=O)N[C@@H](C)C(=O)N[C@@H](Cc1c[nH]c2ccccc12)C(=O)N[C@@H](CC(C)C)C(=O)N[C@H](C(=O)N[C@@H](CCCCN)C(=O)NCC(=O)N[C@@H](CCCNC(=N)N)C(N)=O)C(C)C (stereo partly drawn)	65.1%	0.0263 nM
CC[C@H](C)[C@H](NC(=O)[C@H](Cc1ccccc1)NC(=O)[C@H](CCC(=O)O)NC(=O)[C@H](CCCCN)NC(=O)[C@H](C)NC(=O)[C@H](C)NC(=O)[C@H](CCC(N)=O)NC(=O)CNC(=O)[C@H](CCC(=O)O)NC(=O)[C@H](CC(C)C)NC(=O)[C@H](Cc1ccc(O)cc1)NC(=O)[C@H](CO)NC(=O)[C@H](CO)NC(=O)[C@@H](NC(=O)[C@H](CC(=O)O)NC(=O)[C@H](CO)NC(=O)[C@@H](NC(=O)[C@H](Cc1ccccc1)NC(=O)[C@@H](NC(=O)CNC(=O)[C@H](CCC(=O)O)NC(=O)CNC(=O)[C@@H](N)Cc1cnc[nH]1)[C@@H](C)O)[C@@H](C)O)C(C)C)C(=O)N[C@@H](C)C(=O)N[C@@H](Cc1c[nH]c2ccccc12)C(=O)N[C@@H](CC(C)C)C(=O)N[C@H](C(=O)N[C@@H](CCCCN)C(=O)NCC(=O)N[C@@H](CCCNC(=N)N)C(=O)N[C@@H](CSC1CC(=O)N(CCCCCC(=O)O)C1=O)C(N)=O)C(C)C (stereo partly drawn)	34.1%	0.0093 nM
